Published values pooled from the literature.
Compare with care: the assays were run in different laboratories.
Target: Phosphatidylinositol 4,5-bisphosphate 3-kinase catalytic subunit delta isoform (PIK3CD, Homo sapiens, UniProt O00329)
One construct used (O00329 1-1044): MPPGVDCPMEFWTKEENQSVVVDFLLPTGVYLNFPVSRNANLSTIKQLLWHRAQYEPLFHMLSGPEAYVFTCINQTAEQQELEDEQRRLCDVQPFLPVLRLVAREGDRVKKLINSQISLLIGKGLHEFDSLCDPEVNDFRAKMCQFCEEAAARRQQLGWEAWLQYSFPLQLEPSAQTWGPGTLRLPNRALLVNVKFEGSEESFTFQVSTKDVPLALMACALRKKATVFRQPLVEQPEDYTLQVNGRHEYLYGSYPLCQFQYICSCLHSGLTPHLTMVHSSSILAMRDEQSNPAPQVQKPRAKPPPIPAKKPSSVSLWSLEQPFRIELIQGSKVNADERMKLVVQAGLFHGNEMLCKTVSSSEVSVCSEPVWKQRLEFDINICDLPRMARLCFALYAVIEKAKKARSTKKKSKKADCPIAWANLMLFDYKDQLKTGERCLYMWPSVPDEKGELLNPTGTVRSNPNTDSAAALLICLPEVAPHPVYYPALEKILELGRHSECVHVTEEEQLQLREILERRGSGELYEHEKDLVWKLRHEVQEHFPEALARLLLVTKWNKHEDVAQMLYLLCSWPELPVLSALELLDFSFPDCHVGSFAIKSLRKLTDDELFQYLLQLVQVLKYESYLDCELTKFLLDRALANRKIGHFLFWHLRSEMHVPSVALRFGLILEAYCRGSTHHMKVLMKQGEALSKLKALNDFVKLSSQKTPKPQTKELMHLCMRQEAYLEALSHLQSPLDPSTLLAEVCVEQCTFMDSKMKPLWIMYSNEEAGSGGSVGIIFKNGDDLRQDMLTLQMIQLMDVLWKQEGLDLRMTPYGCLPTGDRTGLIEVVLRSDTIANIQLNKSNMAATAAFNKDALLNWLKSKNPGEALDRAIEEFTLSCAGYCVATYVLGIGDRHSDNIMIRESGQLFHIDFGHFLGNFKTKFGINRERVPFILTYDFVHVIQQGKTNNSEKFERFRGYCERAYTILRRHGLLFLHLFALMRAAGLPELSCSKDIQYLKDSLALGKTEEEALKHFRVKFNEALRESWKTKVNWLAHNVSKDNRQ

Structure (SMILES) | test | setting | remaining binding
O=C(Nc1c[nH]nc1C(=O)NC1CCNCC1)c1cc(F)cc(F)c1 | binding, competition with immobilised ligand | 1 µM | 100%
CC1=C(C#N)[C@@H](c2ccc3[nH]nc(C)c3c2)C(C#N)=C(c2ccc(Cl)cc2)N1 | cell-free assay, competition with immobilised ligand | 1 µM | 100%
O=C(c1ccc(Nc2ncc(Cl)c(-c3cc4ccccc4s3)n2)cc1)N1CCC(N2CCCC2)CC1 | binding, competition with immobilised ligand | 1 µM | 71%
c1cnn2ncc(-c3ccnc(N4CCC45COC5)n3)c2c1 | binding | 1 µM | 69%
CNC(=O)Nc1ccc2c(c1)[C@@]1(CC2)OC(=O)N(CC(=O)N(Cc2ccc(F)cc2)[C@@H](C)C(F)(F)F)C1=O | cell-free assay, competition with immobilised ligand | 1 µM | 100%
O=C(c1ccc(Nc2ncc(Cl)c(-c3ccc(Cl)s3)n2)cc1)N1CCC(N2CCCC2)CC1 | binding, competition with immobilised ligand | 1 µM | 100%
CN(c1nccc(-c2cnn3ncccc23)n1)C1CC1 | binding | 1 µM | 100%
Nc1ncc2c(n1)-c1c([nH]c3ccc(C#CC4CC4)cc13)CCCC2 | binding, competition with immobilised ligand | 1 µM | 70%
C[C@@H]1CCN(c2nccc(-c3cnn4ncccc34)n2)C1 | binding | 1 µM | 100%
C=CC(=O)N1CCC(C(=O)NCC(=O)N2CCN(c3nc(-c4cnc(N)nc4C(F)F)nc(N4CCOCC4)n3)CC2)CC1 | binding, competition with immobilised ligand | 1 µM | 19%
COc1ncc2cc3ccccc3nc2c1C#N | cell-free assay, competition with immobilised ligand | 5 µM | 98%
CN(C)c1nccc(-c2cnn3ncccc23)n1 | binding | 1 µM | 85%
C[C@@H](c1ccc(-n2cnc3c(N)ncnc32)cc1)N1CCc2nn(C)c(Cc3ccccc3)c2C1=O | binding, competition with immobilised ligand | 0.1 µM | 61%
Cc1cc(-n2nc(Cc3cc(F)cc(C(F)(F)F)c3)nc2C)ccc1C(N)=O | cell-free assay, competition with immobilised ligand | 1 µM | 52%
CNC(=O)[C@@H]1CC[C@@H](n2c(-c3ccc4cnccc4c3)nc3ccc(C(=O)NCc4cccc(C(N)=O)c4)cc32)C1 | binding, competition with immobilised ligand | 1 µM | 100%
CCc1ccccc1C(=O)Nc1n[nH]c2c(C)c(F)c(C3C(C#N)=C(C)N(C)C(C)=C3C#N)cc12 | cell-free assay, competition with immobilised ligand | 1 µM | 90%
COc1ccnn2ncc(-c3ccnc(N(C)C)n3)c12 | binding | 1 µM | 68%
Cc1nc(N2CC[C@@H](O)C2)ncc1-c1cc(C(F)(F)F)cc2[nH]ncc12 | cell-free assay, competition with immobilised ligand | 1 µM | 72%
O=C(NCCCN1CCOCC1)c1ccc(Nc2nccc(-c3cc4ccccc4s3)n2)cc1 | binding, competition with immobilised ligand | 1 µM | 56%
O=C1NC(c2ccccn2)Sc2ccccc21 (stereo not drawn) | cell-free assay, competition with immobilised ligand | 1 µM | 51%
N[C@@H]1CCN(c2nccc(-c3cnn4ncccc34)n2)C1 | binding | 1 µM | 100%
